# Compound activity (PubChem BioAssay)
# Only some compounds are listed: those with a hit (about 2.7% of all), similar ones and a draw of the others.
# PAFAH1B3 FP inh: PAFAH1B3 (human) inhibition; inhibition, % at 3.39 µM; Q15102; recombinant PAFAH1B3, FP-rhodamine probe, fluorescence polarization; actives 0.28% (n = 340,000);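 active means inhibition above the screen-wide average of all tested compounds plus 3 SD, cut at about 25% in these data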;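 further: 0% = enzyme with DMSO only and 100% = wells lacking PAFAH1B3 protein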
# Target sequence (Q15102 whole entry, looked up): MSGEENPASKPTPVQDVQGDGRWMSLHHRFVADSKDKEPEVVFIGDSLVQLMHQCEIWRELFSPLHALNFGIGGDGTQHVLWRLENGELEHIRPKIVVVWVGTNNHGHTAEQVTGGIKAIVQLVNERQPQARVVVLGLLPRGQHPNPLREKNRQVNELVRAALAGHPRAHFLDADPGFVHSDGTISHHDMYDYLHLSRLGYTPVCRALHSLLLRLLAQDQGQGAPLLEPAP
# PAFAH2 FP inh: PAFAH2 (human) inhibition | inhibition, % at 3.39 µM | actives 0.99% (n = 340,000) | AID 492956 | recombinant PAFAH2, FP-rhodamine activity probe, fluorescence polarization;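 active means inhibition above the mean over all tested compounds plus 3 SD, cut at about 30% in these data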;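 further: inhibitors block probe labeling of enzyme so polarization drops; 0% = enzyme with DMSO and 100% = wells lacking PAFAH2 protein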
# ASAP1 GAP inh: inhibitors of human ASAP1 ArfGAP activity. Q9ULH1. ASAP1-stimulated ARF1 GTP hydrolysis, GDP FP detection. inhibition, % at 16.5 µM. actives 0.19% (n = 360,000). AID 624377; in the data active means inhibition above about 25%;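 further: 0% = vehicle with enzyme and substrate and 100% = no enzyme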
# ARFGAP1 inhibitor: inhibitors of rat ARFGAP1; Q62848; Arfgap1-stimulated ARF1 GTP hydrolysis, GDP FP detection; inhibition, % at 16.5 µM; actives 0.26% (n = 360,000);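 active means inhibition above a per-plate limit, mean inhibition of low control wells plus 3 SD, cut at about 25% in these data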;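 further: 0% = DMSO wells with enzyme and 100% = wells lacking Arfgap1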
#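 Assay system: Rat Arfgap1 GAP domain (His6, aa 1-136), purified enzyme | Buffer or medium: HEPES 25 mM pH 7.5, NaCl 150 mM, MgCl2, DTT | Schedule: GTP hydrolysis reaction 2 h at 25 °C | Signal: FP of antibody-bound GDP Alexa 633 tracer, ex 620/em 688 nm | Measure: Percent inhibition of Arfgap1-stimulated GTP hydrolysis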
# pPAFAH inh: pPAFAH (human) enzyme inhibition | recombinant pPAFAH, FP-rhodamine probe fluorescence polarization | inhibition, % at 3.39 µM | actives 1.5% (n = 330,000) | AID 463082;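 active means inhibition above the mean inhibition across the screen plus 3 SD, cut at about 25% in these data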;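 further: inhibitors block binding of the rhodamine activity-based probe so polarization drops; 0% = enzyme with DMSO and 100% = wells lacking pPAFAH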
# Target sequence (Q13093 whole entry, looked up): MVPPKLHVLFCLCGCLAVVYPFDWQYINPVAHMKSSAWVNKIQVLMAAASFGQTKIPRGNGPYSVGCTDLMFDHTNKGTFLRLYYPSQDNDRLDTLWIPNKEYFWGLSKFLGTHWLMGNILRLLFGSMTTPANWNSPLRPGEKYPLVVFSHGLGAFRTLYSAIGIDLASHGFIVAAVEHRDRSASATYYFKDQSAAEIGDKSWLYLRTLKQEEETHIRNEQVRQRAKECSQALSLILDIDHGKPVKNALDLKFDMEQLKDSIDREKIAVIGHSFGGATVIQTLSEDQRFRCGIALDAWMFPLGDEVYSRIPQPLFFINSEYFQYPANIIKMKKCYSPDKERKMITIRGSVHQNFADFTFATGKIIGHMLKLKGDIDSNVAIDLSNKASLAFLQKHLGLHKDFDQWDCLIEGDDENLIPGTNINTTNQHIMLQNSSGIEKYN
# PAFAH1B2 inh: blocks human PAF acetylhydrolase 1b catalytic subunit 2. P68402. recombinant PAFAH1B2, FP-rhodamine activity probe, fluorescence polarization. inhibition, % at 3.39 µM. actives 1.2% (n = 340,000);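 active means inhibition above the mean of all tested compounds plus 3 SD, cut at about 24% in these data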;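 further: 0% = enzyme with DMSO and 100% = wells lacking PAFAH1B2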
# pPAFAH confirm: pPAFAH (human) inhibition, confirmed; shares compounds with pPAFAH inh; recombinant pPAFAH, FP-Rh probe fluorescence polarization; inhibition, % at 3.39 µM; actives 72% (n = 2,300);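 active means mean inhibition of the triplicate above the hit cutoff set for the earlier primary screen, cut at about 25% in these data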;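 further: 0% = enzyme with DMSO and 100% = wells lacking pPAFAH enzyme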
# * hit, by the source's call; / = not tested or not shown.
SMILES,PAFAH1B3 FP inh,PAFAH2 FP inh,ASAP1 GAP inh,ARFGAP1 inhibitor,pPAFAH inh,PAFAH1B2 inh,pPAFAH confirm
CC(C)C(C(=O)NCc1ccccc1)N1CCN(CCN2CCOCC2)CC1 (stereo not drawn),/,/,-9,6,/,/,/
N#C/C(=C\c1ccc([N+](=O)[O-])o1)C(=O)Nc1ccc(F)cc1,7,9,-10,-12,44*,1,24
Cc1ccc(O)c(C=Nc2cc(C)ccc2O)c1,11,2,/,/,16,1,/
CC(=O)N1CCN(c2ccc(Nc3ncnc4c3oc3ccccc34)cc2)CC1,5,-6,-4,-5,69*,0,67*
COC(=O)c1ccccc1NC(=O)CCC(=O)N1CCSc2ccccc21,-2,1,0,3,41*,9,4
CCOC(=O)c1sc(N/N=C/c2cc(Br)c(O)c(OC)c2)nc1C,13,12,4,2,35*,0,26*
O=C(O/N=C(\c1ccccc1)c1ccncc1)c1ccccc1Cl,9,25,-5,-11,45*,88*,23
O=C(O)CC(C(=O)O)N1C(=O)/C(=C/c2ccc(-c3nc4ccccc4s3)o2)SC1=S (stereo not drawn),18,34*,-12,-37,65*,7,42*
COC(=O)[C@]12C[C@H](CC(=O)N3CCCC3)C(=O)N(Cc3ccccc3)C1=C[C@H](C(C)C)O[C@@H]2C1CC1,/,/,-3,3,/,/,/
CC1=C(C(=O)OCc2ccccc2)C(c2ccc(-c3ccccc3)cc2)NC(=O)N1CCCCCC(=O)O (stereo not drawn),4,11,-17,-2,46*,4,41*
O=C1CSC(=S)N1/N=C/c1ccc(O)c(O)c1O,19,36*,/,/,67*,7,64*
COC(=O)[C@H](Cc1ccccc1)N1CC(N2CCCC2)CS1(=O)=O (stereo partly drawn),/,/,-2,1,/,/,/
O=C(O)c1ccc(CN2C[C@@H](CO)O[C@@H](n3cnc4c(NCc5ccco5)ncnc43)C2)cc1,/,/,3,-14,/,/,/
CCC1NC(=O)c2cccnc2-n2c1nc1ccc(OC)cc1c2=O (stereo not drawn),/,/,-8,-2,/,/,/
C#CCN1CC(COc2ccccc2)OCCS1(=O)=O (stereo not drawn),/,/,3,-4,/,/,/
CCc1nc(Nc2ccc(N3CCN(C(C)=O)CC3)cc2)c2oc3ccccc3c2n1,-2,6,-10,-2,42*,1,33*
COc1ccc(OC)c(S(=O)(=O)NCC2CCN(C(=O)C(=O)c3cc4ccccc4o3)CC2)c1,/,/,-7,0,/,/,/
Cc1nc2cc(NC(=O)N3CCN(c4ccccn4)CC3)ccc2o1,6,-3,0,-2,-2,-4,/
COc1cccc2[nH]c3ccccc3c(=O)c12,7,0,/,/,1,-2,/
O=C(Nc1ccc(N2CCCC2)cc1)c1cc(Br)ccc1Cl,6,2,22,32*,47*,4,5
O=C(N[C@H](C(=O)N1CCC[C@H]1C(=O)NCCc1ccccc1Cl)c1ccccc1)C1CCCC1,/,/,8,13,/,/,/
CN(C(=O)c1cn(C)c2ccccc12)c1ccc(Oc2cccnc2)cc1,/,/,-11,6,/,/,/
Cc1ccc2c(c1)C1CN(C)CCC1N2S(=O)(=O)c1ccccc1F (stereo not drawn),4,1,7,1,3,-1,/
CC(=O)Nc1ccc(S(=O)(=O)NCC2CCN(C(=O)C(=O)c3cc4ccccc4o3)CC2)cc1,/,/,2,11,/,/,/
OC1(c2ccc(Cl)cc2)CCN(Cc2cn[nH]c2-c2ccccc2)CC1,6,1,-8,6,2,5,/
SMILES,PAFAH1B3 FP inh,PAFAH2 FP inh,ASAP1 GAP inh,ARFGAP1 inhibitor,pPAFAH inh,PAFAH1B2 inh,pPAFAH confirm
COC(=O)CCCn1cc(CN2CC(N3CCN(CCN(C)C)CC3)CS2(=O)=O)nn1 (stereo not drawn),/,/,-8,-9,/,/,/
Cc1cc(O)c2c(c1O)C(=O)[C@]13C(=C2O)C(=O)[C@@H]2[C@@H](O)[C@H]1[C@@H]1[C@H](O)[C@H]3C(=O)C3=C(O)c4c(O)cc(C)c(O)c4C(=O)[C@]312,37*,43*,/,/,54*,22,23
CCOP(=O)(OCC)c1nc(-c2cccc3ccccc23)oc1NCCc1ccc(OC)cc1,7,6,-6,2,38*,-1,44*
CCOC(=O)C1=CCN(S(=O)(=O)c2cccc(Cl)c2)C1c1cccc(Cl)c1 (stereo not drawn),/,/,5,-3,/,/,/
C/C(=N\NC(=O)c1ccc(-c2ccccc2)cc1)C1C(=O)c2ccccc2C1=O,20,20,-10,1,53*,29*,67*
CCOc1ccc2[nH]c3c(N4CCN(c5ccccn5)CC4)ncnc3c2c1,3,13,11,-5,44*,9,13
CCOC(=O)N(C)C[C@H]1OCc2cnnn2CCCC(=O)N([C@H](C)CO)C[C@@H]1C,/,/,3,5,/,/,/
COc1cccc2cc(C(=O)CS(=O)(=O)c3ccc(C(C)(C)C)cc3)c(=O)oc12,4,15,-9,-11,52*,42*,35*
Clc1cccc(-c2ccc(C3Nc4cccc5cccc(c45)N3)o2)c1,31*,-9,/,/,39*,25*,38*
CCCOC(=O)c1cc(-c2ccc(/C=C3/C(=O)N(C)C(=O)C(C#N)=C3C)o2)ccc1Cl,7,11,/,/,58*,7,26*
O=C(OCC(=O)N1CCN(C(=O)c2ccco2)CC1)c1cc(S(=O)(=O)Nc2ccc(Cl)cc2)ccc1O,4,13,9,-2,62*,33*,68*
CCOC(=O)N1CCN(C(=O)c2ccc3c(=O)n4c(nc3c2)CCCCC4)CC1,/,/,2,5,56*,/,1
C[C@H](NC(=O)OCc1ccccc1)C(=O)N[C@@H](Cc1c[nH]c2ccccc12)C(=O)O,0,2,-18,0,0,25*,/
Cc1ccc(C)c(OCCC(=O)Nc2cccc(S(=O)(=O)N3CCCCC3)c2)c1,1,-10,4,0,-1,-4,/
COC(=O)[C@]12C[C@H](CC(=O)NCCCCc3ccccc3)C(=O)N(CCC3=CCCCC3)C1=C[C@H](C(C)(C)C)O[C@@H]2C,/,/,5,-1,/,/,/
COc1cc2c(cc1OC)[C@@H](NC(=O)COc1ccccc1)[C@H](OCc1ccccc1)C2,8,-1,-5,-4,2,3,/
N#Cc1cc(Cl)c(N2CCOCC2)cc1C#N,3,12,9,0,-2,2,/
CCCCC/C=C\C/C=C\C/C=C\CCCCC(=O)O,4,10,7,-3,38*,-1,17
Cc1csc(SCC(=O)NC(C)c2ccccc2)n1 (stereo not drawn),-6,2,12,-8,3,3,/
Cc1[nH]c2ccccc2c1CC(=O)Nc1ccc(Nc2cccnc2)c(-c2ccc(Oc3ccccc3)cc2)c1,/,/,16,8,/,/,/
